Experimental data from ChEMBL document CHEMBL1148007, “Synthesis of new S-derivatives of clubbed triazolyl thiazole as anti-Mycobacterium tuberculosis agents” (Bioorg Med Chem, 2007).

Tests used:
[1] = system: Mycobacterium tuberculosis; test: Antitubercular activity against Mycobacterium tuberculosis H37Rv by MABA assay; type: functional
Outline: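 Actives re-tested at lower concentrations against H37Rv (ATCC 27294) in BACTEC 12B medium by Microplate Alamar Blue Assay. MIC taken as lowest concentration giving […] fluorescence reduction versus controls; rifampin reference.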

[2] = system: Mycobacterium tuberculosis; test: Antitubercular activity against Mycobacterium tuberculosis H37Rv at 6.25 ug/mL by MABA assay; type: functional; settings: read-out: GI
Outline: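 Primary screen against M. tuberculosis H37Rv (ATCC 27294) in BACTEC 12B medium by broth microdilution Microplate Alamar Blue Assay; fluorescent compounds run instead in BACTEC 460 radiometric system. Compounds above 95% inhibition counted active.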

Staphylococcus aureus = test: Antibacterial activity against Staphylococcus aureus at 50 to 100 uM after 24 hrs by well diffusion method; type: functional
Outline: (§1)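 Nutrient agar plates with 10 mm wells cut by cork borer; 24-h subcultured bacteria swabbed on. Compounds dissolved in chloroform, 50 to 100 μM added to wells, gentamycin as standard. Incubated 24 h at 24–28 °C; inhibition zone diameter measured and converted to percent inhibition.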

Escherichia coli = test: Antibacterial activity against Escherichia coli at 50 to 100 uM after 24 hrs by well diffusion method; type: functional; outline: as §1
Pseudomonas aeruginosa = test: Antibacterial activity against Pseudomonas aeruginosa at 50 to 100 uM after 24 hrs by well diffusion method; type: functional; outline: as §1
Salmonella typhi = test: Antibacterial activity against Salmonella typhi at 50 to 100 uM after 24 hrs by well diffusion method; type: functional, Salmonella enterica subsp. enterica serovar Typhi; set-up: unit not given here; outline: as §1
[3] = Cytotoxicity against Vero-C1008 cells at 6.25 to 50 ug/mL by neutral red uptake assay; type: cell-based; settings: chlorocebus sabaeus
Outline: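 Vero-C-1008 cells exposed to 6.25 to 50 μg/mL compound; viability read by neutral red uptake.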

Row | Structure (SMILES) | MIC [1] | inhibition of growth at 6.25 µg/mL [2] [%] | inhibition zone (Staphylococcus aureus) [mm] | inhibition zone (Escherichia coli) [mm] | inhibition zone (Pseudomonas aeruginosa) [mm] | Inhibition (Salmonella typhi) | Activity [3]
1 | O=C(CSc1nnc(Cc2csc(NC(=O)CCl)n2)n1NC(=O)c1cccc([N+](=O)[O-])c1)N/N=C/c1ccccc1 | 1.56 µM | 100 | 31 | 26 | 30 | 25 | Non-toxic
2 | N#CCSc1nnc(Cc2csc(NC(=O)CCl)n2)n1NC(=O)c1ccc(Cl)cc1 | 3.13 µM | 96 | 24 | 26 | 28 | 16 | Non-toxic
3 | CC(=O)Nc1nc(Cc2nnc(SCC#N)n2NC(=O)c2ccc(Cl)cc2)cs1 | 3.13 µM | 96 | 28 | 23 | 20 | 24 | Non-toxic
4 | O=C(O)CCNc1nc(Cc2nnc(SCC(=O)N/N=C/c3ccccc3)n2NC(=O)c2cccc([N+](=O)[O-])c2)cs1 | 1.56 µM | 96 | 30 | 26 | 32 | 27 | Non-toxic
5 | N#CCSc1nnc(Cc2csc(NCCC(=O)O)n2)n1NC(=O)c1cccc([N+](=O)[O-])c1 | < 6.25 µg/mL | 96 | 25 | 24 | 23 | 24 | Non-toxic
6 | O=C(CSc1nnc(Cc2csc(NC(=O)CCl)n2)n1NC(=O)c1ccc(Cl)cc1)N/N=C/c1ccccc1 | 3.13 µM | 96 | 24 | 19 | 19 | 17 | Non-toxic
7 | CC(=O)Nc1nc(Cc2nnc(SCC(=O)NN)n2NC(=O)c2ccc(Cl)cc2)cs1 | 6.25 µM | 96 | 16 | 12 | 16 | 14 | Non-toxic
8 | NNC(=O)CSc1nnc(Cc2csc(NC(=O)c3ccccc3)n2)n1NC(=O)c1ccc(Cl)cc1 | 6.25 µM | 96 | 32 | 26 | 32 | 24 | Non-toxic
9 | O=C(CSc1nnc(Cc2csc(NC(=O)c3ccccc3)n2)n1NC(=O)c1ccc(Cl)cc1)N/N=C/c1ccccc1 | 3.13 µM | 96 | 21 | 23 | 24 | 21 | Non-toxic
10 | O=C(CSc1nnc(Cc2csc(NC(=O)c3ccccc3)n2)n1NC(=O)c1cccc([N+](=O)[O-])c1)N/N=C/c1ccccc1 | 0.39 µM | 96 | 32 | 25 | 30 | 24 | Non-toxic
11 | NNC(=O)CSc1nnc(Cc2csc(NC(=O)CCl)n2)n1NC(=O)c1cccc([N+](=O)[O-])c1 | 6.25 µM | 96 | 29 | 19 | 20 | 18 | Non-toxic
12 | COC(=O)CSc1nnc(Cc2csc(NC(C)=O)n2)n1NC(=O)c1ccc(Cl)cc1 | < 6.25 µg/mL | – | 20 | 10 | 16 | 10 | Non-toxic
13 | CC(=O)Nc1nc(Cc2nnc(SCC(=O)NNC(=O)c3ccccc3)n2NC(=O)c2cccc([N+](=O)[O-])c2)cs1 | < 6.25 µg/mL | – | 32 | 30 | 30 | 27 | Non-toxic
14 | O=C(CSc1nnc(Cc2csc(NC(=O)c3ccccc3)n2)n1NC(=O)c1cccc([N+](=O)[O-])c1)NNC(=O)c1ccccc1 | < 6.25 µg/mL | – | 18 | 14 | 12 | 12 | Non-toxic
15 | O=C(CCl)Nc1nc(Cc2nnc(SCSc3nnc(Cc4csc(NC(=O)CCl)n4)n3NC(=O)c3cccc([N+](=O)[O-])c3)n2NC(=O)c2cccc([N+](=O)[O-])c2)cs1 | < 6.25 µg/mL | – | 18 | 27 | 30 | 24 | Non-toxic
16 | Nn1c(S)nnc1CSc1nnc(Cc2csc(NCCC(=O)O)n2)n1NC(=O)c1cccc([N+](=O)[O-])c1 | < 6.25 µg/mL | – | 26 | 17 | 28 | 18 | Non-toxic

Row | Structure (SMILES) | MIC [1] | inhibition of growth at 6.25 µg/mL [2] [%] | inhibition zone (Staphylococcus aureus) [mm] | inhibition zone (Escherichia coli) [mm] | inhibition zone (Pseudomonas aeruginosa) [mm] | Inhibition (Salmonella typhi) | Activity [3]
17 | Nn1c(S)nnc1CSc1nnc(Cc2csc(NC(=O)CCl)n2)n1NC(=O)c1cccc([N+](=O)[O-])c1 | < 6.25 µg/mL | – | 20 | 18 | 26 | 21 | Non-toxic
18 | O=C(CCl)NNC(=O)CSc1nnc(Cc2csc(NC(=O)c3ccccc3)n2)n1NC(=O)c1ccc(Cl)cc1 | < 6.25 µg/mL | – | 26 | 19 | 23 | 22 | Non-toxic
19 | Nn1c(S)nnc1CSc1nnc(Cc2csc(NCCC(=O)O)n2)n1NC(=O)c1ccc(Cl)cc1 | < 6.25 µg/mL | – | 21 | 19 | 24 | 23 | Non-toxic
20 | NNC(=O)CSc1nnc(Cc2csc(NCCC(=O)O)n2)n1NC(=O)c1cccc([N+](=O)[O-])c1 | < 6.25 µg/mL | – | 24 | 16 | 28 | 21 | Non-toxic
21 | O=C(CCl)Nc1nc(Cc2nnc(SCSc3nnc(Cc4csc(NC(=O)CCl)n4)n3NC(=O)c3ccc(Cl)cc3)n2NC(=O)c2ccc(Cl)cc2)cs1 | < 6.25 µg/mL | – | 23 | 29 | 28 | 18 | Non-toxic
22 | O=C(O)CCNc1nc(Cc2nnc(SCSc3nnc(Cc4csc(NCCC(=O)O)n4)n3NC(=O)c3ccc(Cl)cc3)n2NC(=O)c2ccc(Cl)cc2)cs1 | < 6.25 µg/mL | – | 21 | 22 | 29 | 20 | Non-toxic
23 | O=C(O)CCNc1nc(Cc2nnc(SCC(=O)NNC(=O)c3ccccc3)n2NC(=O)c2ccc(Cl)cc2)cs1 | < 6.25 µg/mL | – | 18 | 19 | 25 | 23 | Non-toxic
24 | O=C(CSc1nnc(Cc2csc(NC(=O)CCl)n2)n1NC(=O)c1ccc(Cl)cc1)NNC(=O)c1ccccc1 | < 6.25 µg/mL | – | 21 | 21 | 26 | 20 | Non-toxic
25 | COC(=O)CSc1nnc(Cc2csc(NCCC(=O)O)n2)n1NC(=O)c1ccc(Cl)cc1 | < 6.25 µg/mL | – | 26 | 22 | 24 | 18 | Non-toxic
26 | CC(=O)Nc1nc(Cc2nnc(SCSc3nnc(Cc4csc(NC(C)=O)n4)n3NC(=O)c3cccc([N+](=O)[O-])c3)n2NC(=O)c2cccc([N+](=O)[O-])c2)cs1 | < 6.25 µg/mL | – | 27 | 26 | 32 | 26 | Non-toxic
27 | COC(=O)CSc1nnc(Cc2csc(NC(=O)c3ccccc3)n2)n1NC(=O)c1ccc(Cl)cc1 | < 6.25 µg/mL | – | 22 | 20 | 22 | 16 | Non-toxic
28 | Nn1c(S)nnc1CSc1nnc(Cc2csc(NC(=O)c3ccccc3)n2)n1NC(=O)c1ccc(Cl)cc1 | < 6.25 µg/mL | – | 26 | 20 | 19 | 19 | Non-toxic
29 | CC(=O)Nc1nc(Cc2nnc(SCSc3nnc(Cc4csc(NC(C)=O)n4)n3NC(=O)c3ccc(Cl)cc3)n2NC(=O)c2ccc(Cl)cc2)cs1 | < 6.25 µg/mL | – | 24 | 24 | 21 | 17 | Non-toxic
30 | O=C(CCl)NNC(=O)CSc1nnc(Cc2csc(NC(=O)c3ccccc3)n2)n1NC(=O)c1cccc([N+](=O)[O-])c1 | < 6.25 µg/mL | – | 14 | 18 | 11 | 12 | Non-toxic
31 | COC(=O)CSc1nnc(Cc2csc(NC(=O)CCl)n2)n1NC(=O)c1cccc([N+](=O)[O-])c1 | < 6.25 µg/mL | – | 26 | 20 | 24 | 20 | Non-toxic
